Experimental data as given in ChEMBL document CHEMBL1121938, “Hypocholesterolemic and antiaggregatory properties of 2-hydroxytetronic acid redox analogues an their relationship to clofibric acid” (1982).

Legend:
Rattus norvegicus [1] = test: Effect of compound was measured on serum alpha-lipoprotein in male Dawley rats at the dose of 0.2 mmol/kg (day+10).; assay type: functional
Outline: (§1)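 Male Sprague-Dawley rats (180-210 g) fed a high-cholesterol diet for 1 week before and throughout dosing. Groups of n = 6 were dosed orally twice daily for 14 days in 0.25% methylcellulose, with vehicle controls. Rats were fasted 16-18 h before orbital bleeds on days -1, +4, +7 and +10, and by aortic exsanguination on day +14. Serum α-lipoprotein cholesterol was measured by polyanionic precipitation, in mg/dL ± SD.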

Rattus norvegicus [2] = test: Effect of compound on liver TG levels in male Dawley rats at the dose of 0.4 mmol/kg; assay type: functional; set-up: unit: g/100 g wet liver
Outline: (§2)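 Male Sprague-Dawley rats (180-210 g) were kept on a high-cholesterol diet for 1 week before and throughout treatment. Groups of n = 6 received drug in 0.25% methylcellulose orally twice daily for 14 days, or vehicle. After a 16-18 h fast, livers were excised at day +14 and homogenized in 0.1 M Tris-HCl pH 7.2 with 1.15% KCl. Lipids were extracted from 25% w/v homogenate and reported as g/100 g wet liver ± SD; groups compared by ANOVA and Duncan's test.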

Rattus norvegicus [3] = test: Effect of compound was measured on serum total cholesterol in male Dawley rats at the dose of 0.4 mmol/kg (day+10).; assay type: functional, organism-based
Outline: (§3)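 Serum total cholesterol was measured enzymatically on a bichromatic analyzer. Serum was separated after clotting on ice (2000g, 10 min), held at 4 °C and assayed within 48 h. Rats were male Sprague-Dawley on a high-cholesterol diet, n = 6, dosed orally twice daily for 14 days in 0.25% methylcellulose (1.0 mL/100 g). They were fasted 16-18 h before each bleed. Results are in mg/dL ± SD.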

Rattus norvegicus [4] = test: Effect of compound was measured on serum alpha-lipoprotein in male Dawley rats at the dose of 0.4 mmol/kg (day+4).; assay type: functional; outline: as §1
Rattus norvegicus [5] = test: Effect of compound was measured on serum total cholesterol in male Dawley rats at the dose of 0.2 mmol/kg (day+14).; assay type: functional, organism-based; outline: as §3
Rattus norvegicus [6] = test: Effect of compound was measured on serum alpha-lipoprotein in male Dawley rats at the dose of 0.4 mmol/kg (day-1).; assay type: functional; outline: as §1
Rattus norvegicus [7] = test: Effect of compound was measured on serum total triglycerides in male Dawley rats at the dose of 0.4 mmol/kg (day+4); assay type: functional, organism-based
Outline: (§4)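 Serum triglycerides were measured with an enzymatic triglyceride reagent on a bichromatic analyzer. Rats were male Sprague-Dawley (180-210 g) fed a high-cholesterol diet, n = 6 per group, dosed orally twice daily for 14 days in 0.25% methylcellulose or vehicle. They were fasted 16-18 h before blood collection on days -1, +4, +7, +10 (orbital plexus, light ether) and +14 (aorta). Analysis was repeated-measures ANOVA with Duncan's test.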

Rattus norvegicus [8] = test: Effect of compound was measured on serum total triglycerides in male Dawley rats at the dose of 0.4 mmol/kg (day+14).; assay type: functional, organism-based; outline: as §4
[9] = Effect of compound was measured on serum heparin-MnCl2 precipated ipoprotein Dawley rats at 0.2 mmol/kg dose(day-1).; assay type: functional
Outline: (§5)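 Cholesterol-fed male Sprague-Dawley rats, n = 6 per group, given compound or 0.25% methylcellulose orally twice daily for 14 days, and fasted 16-18 h before each bleed (days -1, +4, +7, +10, +14). Heparin-MnCl2 precipitable lipoprotein cholesterol was taken as serum total cholesterol minus α-lipoprotein cholesterol. It is reported as a ratio to α-LP cholesterol ± SD. Analysis was ANOVA with repeated measures and Duncan's test.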

Rattus norvegicus [10] = test: Effect of compound was measured on serum total cholesterol in male Dawley rats at the dose of 0.2 mmol/kg (day+10).; assay type: functional, organism-based; outline: as §3
[11] = Effect of compound was measured on serum heparin-MnCl2 precipated ipoprotein Dawley rats at 0.2 mmol/kg dose(day+14).; assay type: functional; outline: as §5
Rattus norvegicus [12] = test: Effect of compound was measured on serum alpha-lipoprotein in male Dawley rats at the dose of 0.4 mmol/kg (day14).; assay type: functional; outline: as §1
Rattus norvegicus [13] = test: Effect of compound was measured on serum alpha-lipoprotein in male Dawley rats at the dose of 0.4 mmol/kg (day+10).; assay type: functional; outline: as §1
Rattus norvegicus [14] = test: Effect of compound was measured on serum total cholesterol in male Dawley rats at the dose of 0.4 mmol/kg (day+4).; assay type: functional, organism-based; outline: as §3
Rattus norvegicus [15] = test: Effect of compound was measured on serum total cholesterol in male Dawley rats at the dose of 0.4 mmol/kg (day+7).; assay type: functional, organism-based; outline: as §3
Rattus norvegicus [16] = test: Effect of compound was measured on serum alpha-lipoprotein in male Dawley rats at the dose of 0.4 mmol/kg (day+7).; assay type: functional; outline: as §1
Rattus norvegicus [17] = test: Effect of compound was measured on serum alpha-lipoprotein in male Dawley rats at the dose of 0.2 mmol/kg (day+7).; assay type: functional; outline: as §1
[18] = Effect of compound was measured on serum heparin-MnCl2 precipated ipoprotein Dawley rats at 0.4 mmol/kg dose(day+10).; assay type: functional; outline: as §5
Rattus norvegicus [19] = test: Effect of compound was measured on serum total triglycerides in male Dawley rats at the dose of 0.2 mmol/kg (day+10).; assay type: functional, organism-based; outline: as §4
Rattus norvegicus [20] = test: Effect of compound was measured on serum total cholesterol in male Dawley rats at the dose of 0.4 mmol/kg (day-1).; assay type: functional, organism-based; outline: as §3
Rattus norvegicus [21] = test: Effect of compound was measured on serum total triglycerides in male Dawley rats at the dose of 0.4 mmol/kg (day-1); assay type: functional, organism-based; outline: as §4
Rattus norvegicus [22] = test: Effect of compound was measured on serum total triglycerides in male Dawley rats at the dose of 0.2 mmol/kg (day+4).; assay type: functional, organism-based; outline: as §4
Rattus norvegicus [23] = test: Effect of compound on liver TG levels in male Dawley rats at the dose of 0.2 mmol/kg; assay type: functional; outline: as §2
[24] = Effect of compound was measured on serum heparin-MnCl2 precipated ipoprotein Dawley rats at 0.2 mmol/kg dose(day+4).; assay type: functional; outline: as §5
[25] = Effect of compound on liver to body weight ratio in male Dawley rats at the dose of 0.2 mmol/kg; assay type: functional
Outline: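 Male Sprague-Dawley rats (180-210 g) were kept on a cholesterol-rich diet and dosed orally twice daily for 14 days in 0.25% methylcellulose; vehicle controls received the same; n = 6 per group. After a 16-18 h fast, rats were exsanguinated at day +14. Livers were removed, rinsed in ice-cold buffer, blotted and weighed, and related to body weight. Data were analysed by repeated-measures ANOVA with Duncan's multiple range test.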

Rattus norvegicus [26] = test: Effect of compound was measured on serum total cholesterol in male Dawley rats at the dose of 0.2 mmol/kg (day-1).; assay type: functional, organism-based; outline: as §3
[27] = Effect of compound was measured on serum heparin-MnCl2 precipated ipoprotein Dawley rats at 0.2 mmol/kg dose(day+10).; assay type: functional; outline: as §5
Rattus norvegicus [28] = test: Effect of compound was measured on serum total triglycerides in male Dawley rats at the dose of 0.2 mmol/kg (day+7).; assay type: functional, organism-based; outline: as §4
Rattus norvegicus [29] = test: Effect of compound was measured on serum alpha-lipoprotein in male Dawley rats at the dose of 0.2 mmol/kg (day+4).; assay type: functional; outline: as §1
[30] = Effect of compound was measured on serum heparin-MnCl2 precipated ipoprotein Dawley rats at 0.4 mmol/kg dose(day+14).; assay type: functional; outline: as §5
Rattus norvegicus [31] = test: Effect of compound was measured on serum total triglycerides in male Dawley rats at the dose of 0.2 mmol/kg (day+14).; assay type: functional, organism-based; outline: as §4
Rattus norvegicus [32] = test: Effect of compound was measured on serum total cholesterol in male Dawley rats at the dose of 0.2 mmol/kg (day+7).; assay type: functional, organism-based; outline: as §3
[33] = Effect of compound was measured on serum heparin-MnCl2 precipated ipoprotein Dawley rats at 0.4 mmol/kg dose(day+7).; assay type: functional; outline: as §5

O=C1C(O)=C(O)OC1c1ccc(Cl)cc1 (stereo not drawn)
Alpha-lipoprotein cholesterol (Rattus norvegicus [1]): 38.8 mg/dL | Liver TG (Rattus norvegicus [2]): 5.08 | serum total cholesterol (Rattus norvegicus [3]): 135 mg/dL | Alpha-lipoprotein cholesterol (Rattus norvegicus [4]): 41.8 mg/dL | serum total cholesterol (Rattus norvegicus [5]): 145 mg/dL | Alpha-lipoprotein cholesterol (Rattus norvegicus [6]): 39.7 mg/dL | Serum total triglycerides (Rattus norvegicus [7]): 167 mg/dL | Serum total triglycerides (Rattus norvegicus [8]): 87.8 mg/dL | Ratio [9]: 6.03 | serum total cholesterol (Rattus norvegicus [10]): 161 mg/dL | Ratio [11]: 2.2 | Alpha-lipoprotein cholesterol (Rattus norvegicus [12]): 61 mg/dL | Alpha-lipoprotein cholesterol (Rattus norvegicus [13]): 52.2 mg/dL | serum total cholesterol (Rattus norvegicus [14]): 154 mg/dL | serum total cholesterol (Rattus norvegicus [15]): 125 mg/dL | Alpha-lipoprotein cholesterol (Rattus norvegicus [16]): 46 mg/dL | Alpha-lipoprotein cholesterol (Rattus norvegicus [17]): 42.5 mg/dL | Ratio [18]: 1.75 | Serum total triglycerides (Rattus norvegicus [19]): 193 mg/dL | serum total cholesterol (Rattus norvegicus [20]): 196 mg/dL | Serum total triglycerides (Rattus norvegicus [21]): 193 mg/dL | Serum total triglycerides (Rattus norvegicus [22]): 251 mg/dL | Liver TG (Rattus norvegicus [23]): 4.82 | Ratio [24]: 3.72 | Ratio [25]: 3.8 | serum total cholesterol (Rattus norvegicus [26]): 276 mg/dL | Ratio [27]: 3.33 | Serum total triglycerides (Rattus norvegicus [28]): 204 mg/dL | Alpha-lipoprotein cholesterol (Rattus norvegicus [29]): 43.8 mg/dL | Ratio [30]: 1.39 | Serum total triglycerides (Rattus norvegicus [31]): 148 mg/dL | serum total cholesterol (Rattus norvegicus [32]): 204 mg/dL | Ratio [33]: 1.74
